These results are taken from ChEMBL document CHEMBL1137687, “Anti-HIV evaluation of benzo[d]isothiazole hydrazones” (Eur J Med Chem, 2009).

A value given as a limit tells only on which side of the number the result lay.

Data set [1] can be described thus: Cytotoxicity against mock-infected human MT4 cells after 4 days by MTT assay. In kind it is cell-based. In a few lines:
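Mock-infected MT-4 cells, 1 × 10⁴ per well in RPMI 1640 with 10% FCS, 37 °C, 5% CO₂. Exposed to serial compound dilutions from a 100 mM DMSO stock diluted in medium, in parallel with the antiviral assay. Viability read by MTT. CC₅₀ taken as concentration reducing viability of mock-infected cells by 50%.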
(In general: Tetrazolium assays rely on reduction of a dye to a coloured formazan, in cell work by metabolically active cells.)

Data set [2] relates to Human immunodeficiency virus 1. Briefly: Antiviral activity against NNRTI-resistant HIV1 3B with reverse transcriptase K103R+V179D+P225H mutation in human MT4 cells assessed as protection against virus-induced cytopathogenicity after 4 days by MTT assay. The class given is functional, organism-based. Conditions: Human immunodeficiency virus 1, 3B, MT4, 96 h. The method, boiled down:
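K103R+V179D+P225H (EFV^R) virus, from IIIB passaged in MT-4 cells under efavirenz; stock 4.0×10⁷ CCID50/mL. Added to 1×10⁴ MT-4 cells/well (RPMI 1640, 10% FCS, 37 °C, 5% CO2) with compound dilutions from 100 mM DMSO stock, amount causing complete cytopathogenicity at day 4. Viability by MTT; EC50 = concentration giving 50% protection.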

For data set [3], the system named is Human immunodeficiency virus 1. Briefly: Antiviral activity against NNRTI-resistant HIV1 3B with reverse transcriptase K103N+Y181C mutation in human MT4 cells assessed as protection against virus-induced cytopathogenicity after 4 days by MTT assay. In kind it is functional, organism-based. The following applies: Human immunodeficiency virus 1, 3B, MT4, 96 h. The method, boiled down:
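MT-4 cells (RPMI 1640, 10% FCS, 37 °C, 5% CO2), 1×10⁴/well, with compound serial dilutions from 100 mM DMSO stock, infected with K103N+Y181C virus (NIH A17, from IIIB passaged in H9 cells with BI-RG 587; stock 2.1×10⁷ CCID50/mL) at dose giving full cytopathogenicity by day 4. MTT viability; EC50 = 50% protection.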
In general terms: Protection from cytopathic effect is a common read-out in antiviral testing.

For data set [4], the system named is Human immunodeficiency virus 1. Briefly: Antiviral activity against NNRTI-resistant HIV1 with reverse transcriptase Y181C mutation in human MT4 cells assessed as protection against virus-induced cytopathogenicity after 4 days by MTT assay. In kind it is functional, organism-based. The following applies: Human immunodeficiency virus 1, MT4, 96 h. In a few lines:
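Y181C virus (NIH N119) came from an AZT-sensitive clinical isolate passaged in CEM then MT-4 cells with nevirapine; stock 1.2×10⁸ CCID50/mL. It infected 1×10⁴ MT-4 cells/well (RPMI 1640, 10% FCS, 37 °C, 5% CO2) with compound dilutions from 100 mM DMSO stock, at a dose giving full cytopathogenicity by day 4. Readout MTT; EC50 = 50% protection.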

Data set [5] deals with Human immunodeficiency virus 1. Briefly: Antiviral activity against wild type HIV1 3B assessed as protection as protection against virus-induced cytopathogenicity after 4 days by MTT assay. In kind it is functional. The following applies: Human immunodeficiency virus 1, 3B, 96 h. In a few lines: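 HIV-1 IIIB from supernatants of persistently infected H9/IIIB cells. MT-4 cells, 1 × 10⁴ per well in RPMI 1640 with 10% FCS, exposed to serial compound dilutions (100 mM DMSO stock diluted in medium). Virus inoculum sized in CCID₅₀ to give complete cytopathogenicity by day 4. Incubated at 37 °C, then viability read by MTT. EC₅₀ taken as concentration giving 50% protection from virus-induced cytopathogenicity.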

In general, CC50 refers to the concentration at which the toxic effect on the cells reaches its halfway point. Lower therefore signals harm at low concentration. As a reminder, the EC50 is the concentration at which the effect is half-maximal. In the case of `O=c1c2ccccc2sn1/N=C/c1cccc(Cl)c1`, the CC50 at 96 h in data set [1] was above 100 µM. Moreover, the concentration giving a half-maximal response (EC50) was 68 µM in data set [2], at least 100 µM in data set [3], at least 100 µM in data set [4] and 100 µM in data set [5].

For `Cc1ccc2sn(/N=C/c3cccc([N+](=O)[O-])c3)c(=O)c2c1`, the CC50 at 96 h in data set [1] was above 100 µM. Moreover, the concentration giving a half-maximal response (EC50) in data set [2] was 18 µM; in data set [3], 83 µM; in data set [4] it was 32 µM; in data set [5] it was 48 µM.

Take `Cc1ccc2sn(/N=C/c3cccc(F)c3)c(=O)c2c1`: the cytotoxic concentration (CC50) at 96 h in data set [1] was found to be 30 µM. Besides, the EC50 in data set [2], in data set [3], in data set [4] and in data set [5] was above 30 µM each time.

In data set [1], `O=c1c2ccccc2sn1/N=C/c1ccc(O)cc1` gave a CC50 at 96 h of 18 µM. The 50% effective concentration (EC50) in data set [2] is 8.4 µM; in data set [3], above 18 µM; in data set [4] it was above 18 µM; in data set [5], above 18 µM.

In data set [1], `O=c1c2ccccc2sn1/N=C/c1ccco1` registered a CC50 at 96 h of 18 µM. The EC50 in data set [2], in data set [3], in data set [4] and in data set [5] was above 18 µM throughout.

For `Cc1ccc2sn(/N=C/C=C/c3ccccc3)c(=O)c2c1`, the 50% cytotoxic concentration (CC50) at 96 h in data set [1] came out at 19 µM. Besides, the EC50 in data set [2], in data set [3], in data set [4] and in data set [5] was above 19 µM in each case.

In data set [1], `O=c1c2ccccc2sn1/N=C/c1ccccc1` gave a 50% cytotoxic concentration (CC50) at 96 h of 17 µM. In addition, the half-maximal effective concentration (EC50) is 8.6 µM in data set [2], above 17 µM in data set [3], above 17 µM in data set [4] and 11 µM in data set [5].

For the molecule `O=c1c2ccccc2sn1/N=C/c1ccccc1Cl`, in data set [1], the CC50 at 96 h amounted to 47 µM. Besides, the EC50 in data set [2] is 24 µM; in data set [3] it was above 47 µM; in data set [4] it was 26 µM; in data set [5], 20 µM.

On to `Cc1ccc2sn(/N=C/c3ccco3)c(=O)c2c1`, for which, in data set [1], the midpoint of cytotoxicity, the CC50 at 96 h, lay at 18 µM. Also, the EC50 in data set [2], in data set [3], in data set [4] and in data set [5] was above 18 µM throughout.

The molecule `Cc1ccc2sn(/N=C/c3ccc(O)cc3)c(=O)c2c1` came in with a half-maximal cytotoxic concentration (CC50) at 96 h in data set [1] of 23 µM. Besides, the half-maximal effective concentration (EC50) in data set [2] is at least 23 µM; in data set [3] it was above 23 µM; in data set [4] it was above 23 µM; in data set [5], above 23 µM.
